Columns and labels:
[1] = Growth inhibition of HSF cells assessed as BrdU incorporation at 33.1 uM after 72 hrs by spectrophotometry; format: cell-based; settings: human, read-out: GI
Outline: (§1)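 Cells were seeded at 10⁴ cells/mL and preincubated. Compounds were dissolved in DMSO and added at two fixed concentrations, then incubated for 72 h. End-point was BrdU labelling with ELISA detection, read spectrophotometrically. Result is % growth inhibition versus untreated controls. Triplicates.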

[2] = test system: Vero; assay: Growth inhibition of african green monkey Vero cells assessed as BrdU incorporation at 33.1 uM after 72 hrs by spectrophotometry; format: cell-based; settings: chlorocebus sabaeus; outline: as §1
[3] = Growth inhibition of human LS180 cells assessed as BrdU incorporation at 33.1 uM after 72 hrs by spectrophotometry; format: functional; settings: LS180, 72 h, read-out: GI; outline: as §1
[4] = test system: SiHa; assay: Growth inhibition of human SiHa cells assessed as BrdU incorporation at 33.1 uM after 72 hrs by spectrophotometry; format: functional; settings: read-out: GI; outline: as §1
[5] = test system: T47D; assay: Growth inhibition of human T47D cells assessed as BrdU incorporation at 33.1 uM after 72 hrs by spectrophotometry; format: functional; settings: read-out: GI
Outline: (§2)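 Each cell line was seeded at 10⁴ cells per mL and preincubated. Test agents were dissolved in DMSO, added at two examined concentrations (10 and 50 per mL by mass), and incubated for 72 h. The end-point was BrdU labeling and detection kit III read on an ELISA reader. Percent growth inhibition was calculated against untreated controls, in triplicate.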

[6] = Growth inhibition of HSF cells assessed as BrdU incorporation at 165.4 uM after 72 hrs by spectrophotometry; format: cell-based; settings: human, read-out: GI; outline: as §1
[7] = Growth inhibition of african green monkey Vero cells assessed as BrdU incorporation at 165.4 uM after 72 hrs by spectrophotometry; format: cell-based; settings: chlorocebus sabaeus, read-out: GI; outline: as §1
[8] = Growth inhibition of human LS180 cells assessed as BrdU incorporation at 165.4 uM after 72 hrs by spectrophotometry; format: functional; settings: LS180, 72 h, read-out: GI; outline: as §1
[9] = test system: SiHa; assay: Growth inhibition of human SiHa cells assessed as BrdU incorporation at 165.4 uM after 72 hrs by spectrophotometry; format: functional; settings: read-out: GI; outline: as §1
[10] = test system: T47D; assay: Growth inhibition of human T47D cells assessed as BrdU incorporation at 165.4 uM after 72 hrs by spectrophotometry; format: functional; settings: read-out: GI; outline: as §2
[11] = Cytotoxicity against HSF cells assessed as cell viability at 1 uM after 24 hrs by MTT assay relative to control; format: cell-based; settings: human, read-out: Activity
Outline: (§3)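 Normal human skin fibroblasts (HSF, primary line) were exposed to DMSO-dissolved compound for 24 h. Viability was read by MTT tetrazolium reduction and expressed against untreated control set at 100%.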

[12] = Cytotoxicity against HSF cells assessed as cell viability at 50 uM after 24 hrs by MTT assay relative to control; format: cell-based; settings: human, read-out: Activity; outline: as §3
[13] = Cytotoxicity against HSF cells assessed as cell viability at 100 uM after 24 hrs by MTT assay relative to control; format: cell-based; settings: human, read-out: Activity; outline: as §3
[14] = test system: Jurkat; assay: Cytotoxicity against human Jurkat cells assessed as cell viability at 1 uM after 24 hrs by MTT assay relative to control; format: functional; settings: read-out: Activity
Outline: (§4)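 Jurkat T-cell leukaemia line grown in RPMI 1640 with 10% FBS, 2 mM L-glutamine and gentamycin at 37 °C, 5% CO2, kept in log phase. Compounds were dissolved in DMSO and applied for 24 h. Cells were washed in HEPES-buffered medium (pH 7.4) and given MTT at 0.5 mg/mL for 45 min at 37 °C. Formazan was dissolved in DMSO and read at 570 nm. Viability is % of control, from three independent measurements.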

[15] = test system: Jurkat; assay: Cytotoxicity against human Jurkat cells assessed as cell viability at 50 uM after 24 hrs by MTT assay relative to control; format: functional; settings: read-out: Activity; outline: as §4
[16] = test system: Jurkat; assay: Cytotoxicity against human Jurkat cells assessed as cell viability at 100 uM after 24 hrs by MTT assay relative to control; format: functional; settings: read-out: Activity; outline: as §4
[17] = Growth inhibition of human LS180 cells assessed as BrdU incorporation after 72 hrs by spectrophotometry; format: functional, cell-based; settings: LS180, 72 h
Outline: (§5)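 Cancer cells were seeded at 10⁴ cells/mL, preincubated, then exposed for 72 h to DMSO-dissolved compound. Growth was read by BrdU labelling with ELISA spectrophotometry. IC50 was taken from 72 h dose–survival curves. Triplicates.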

[18] = test system: SiHa; assay: Growth inhibition of human SiHa cells assessed as BrdU incorporation after 72 hrs by spectrophotometry; format: functional, cell-based; outline: as §5
[19] = test system: T47D; assay: Growth inhibition of human T47D cells assessed as BrdU incorporation after 72 hrs by spectrophotometry; format: functional, cell-based; outline: as §5
[20] = test system: Jurkat; assay: Cytotoxicity against human Jurkat cells assessed as decrease in cell viability after 24 hrs by MTT assay; format: functional, cell-based
Outline: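 Jurkat cells grown in RPMI 1640/10% FBS at 37 °C, 5% CO2, with 24 h exposure to DMSO-dissolved compound. Read-out was MTT reduction: 0.5 mg/mL in HEPES-buffered medium for 45 min, formazan in DMSO, absorbance at 570 nm. IC50 was taken from 24 h dose–survival curves.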

[21] = test system: Mus musculus; assay: Neurotoxicity in ip dosed Swiss albino mouse assessed as impair in motor coordination at 0.1 LD50 concentration by rotarod test; format: toxicity, organism-based; settings: in vivo
Outline: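 Male Albino Swiss mice (20-25 g), housed 8-10 per cage at 20 ± 1 °C on a 12/12 h light-dark cycle with food and water ad libitum. Randomized groups of 10. Compound given i.p. as a suspension in 3% Tween 80 at 10 mL kg^-1; controls received the same volume of vehicle. Tests run 8 a.m.-3 p.m.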

| SMILES | viability at 24 h, 1 µM [11] [%] | viability at 24 h, 50 µM [12] [%] | viability at 24 h, 100 µM [13] [%] | viability at 1 µM [14] [%] | viability at 50 µM [15] [%] | viability at 100 µM [16] [%] | also measured |
| --- | --- | --- | --- | --- | --- | --- | --- |
| COc1ccc(N2CCn3c2nnc(C(=O)NN)c3=O)cc1 | 98 | 102 | 100 | 97 | 97 | 100 | inhibition at 72 h, 33.1 µM [1]: 0%; growth inhibition (GI) [2]: 0%; inhibition of growth at 33.1 µM [3]: 1%; inhibition of growth at 33.1 µM [4]: 19%; inhibition of growth at 33.1 µM [5]: 1%; inhibition at 72 h, 165.4 µM [6]: 0%; inhibition at 72 h, 165.4 µM [7]: 0%; inhibition of growth at 165.4 µM [8]: 1%; inhibition of growth at 165.4 µM [9]: 18%; inhibition of growth at 165.4 µM [10]: 0% |
| CCOC(=O)c1nnc2n(c1=O)CCN2c1ccc(OC)cc1 | 104 | 100 | 97 | 118 | 110 | 110 |  |
| CCOC(=O)c1nnc2n(c1=O)CCN2c1ccccc1 | 91.6 | 98.1 | 77.1 | 82 | 103 | 105 |  |
| CCOC(=O)c1nnc2n(c1=O)CCN2c1ccc(Cl)c(Cl)c1 | 102 | 84 | 85 | 91 | 28 | 23 | IC50 [17]: > 100 µM; IC50 [18]: > 100 µM; IC50 [19]: > 100 µM; IC50 [20]: 32.2 µM; Activity [21]: Non-toxic |
